Screens: PubChem, several laboratories
Runt-CBFb FRET – inhibitors of human RUNX1 Runt domain binding to CBFb; inhibition, % at 20 µM; AID 1496; Cerulean-Runt/Venus-CBFb FRET ratio 530/480, 1 h; hit rate 0.46% among 220,000;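 active = inhibition over about 50% at 20 µM in the single-dose screen, limit read from the data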;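 also: 0% = DMSO wells and 100% = excess unlabeled CBFb competitor control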
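Measured by: fluorescence energy transfer, 422 nm excitation, 530/480 nm emission; Assay system: Cerulean-Runt domain; Medium: Tris pH 7.5 buffer with BSA; Measure: loss of energy transfer signal; Controls: 5 µM unlabeled CBFb as full-inhibition high control; Incubation: protein complex preformed 1 h, compound exposure 1 h, room temperature, dark.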
CaV13 FRET inh – Disruptors of the CACNA1D IQ motif to Ca2+-dependent inactivation inhibitor domain association, primary screening, Förster resonance energy transfer in intact living …; HEK cells, CFP/YFP FRET ICDI-IQ, plate reader, 10 min; percent FRET-ratio fall versus neutral wells; inhibition, % at 12.3 µM; hit rate 0.098% among 340,000; AID 743397;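 active = mean replicate inhibition of at least 30% and at least 1% of replicates passing that level; inconclusive = only one of the two criteria is met; inactive = neither criterion is met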;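 also: 0% = median of the neutral control wells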
RanGTP-Impb inh – inhibitors of RanGTP-importin-beta interaction, primary screen, biochemical, FRET, CFP-Ran, YFP-importin-beta, homogeneous. cell-free CFP-Ran/YFP-importin-beta FRET ratio. inhibition, % (no concentration beside the values). hit rate 1.1% among 300,000. AID 2216;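 active = more than half of the replicate wells show a fall in the fluorescence ratio signal beyond about 16%, limit read from the data, passing the limit was not always enough; inconclusive = exactly half of the replicate wells pass the set limit; inactive = fewer than half of replicates pass the limit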;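 also: 0% = DMSO wells and 100% = Ran loaded with GDP instead of GTP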
Runt-SMMHC FRET – blocks binding of human RUNX1 Runt domain to CBFb-SMMHC; Q01196+Q13951; Cerulean-Runt/Venus-CBFb-SMMHC FRET ratio 530/480, 1 h; inhibition, % at 20 µM; hit rate 0.74% among 220,000;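 active = mean inhibition across duplicate retests at 20 µM reaching about 50%, limit read from the data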;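 also: 0% = DMSO wells and 100% = wells with excess untagged CBFb-SMMHC; inhibitors lower the FRET ratio by blocking Runt binding to CBFb-SMMHC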
Hck-Nef inh – human Hck-Nef kinase inhibition; P08631; Recombinant Hck-YEEI plus Nef, Z-Lyte FRET kinase assay; inhibition, % at 20 µM; hit rate 0.68% among 220,000;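 active = Hck-Nef kinase inhibition above about 50%, limit read from the data; inactive = inhibition below that limit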;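 also: 0% = DMSO with Hck plus Nef and 100% = Hck alone without Nef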
Target sequence (P08631 whole entry, looked up): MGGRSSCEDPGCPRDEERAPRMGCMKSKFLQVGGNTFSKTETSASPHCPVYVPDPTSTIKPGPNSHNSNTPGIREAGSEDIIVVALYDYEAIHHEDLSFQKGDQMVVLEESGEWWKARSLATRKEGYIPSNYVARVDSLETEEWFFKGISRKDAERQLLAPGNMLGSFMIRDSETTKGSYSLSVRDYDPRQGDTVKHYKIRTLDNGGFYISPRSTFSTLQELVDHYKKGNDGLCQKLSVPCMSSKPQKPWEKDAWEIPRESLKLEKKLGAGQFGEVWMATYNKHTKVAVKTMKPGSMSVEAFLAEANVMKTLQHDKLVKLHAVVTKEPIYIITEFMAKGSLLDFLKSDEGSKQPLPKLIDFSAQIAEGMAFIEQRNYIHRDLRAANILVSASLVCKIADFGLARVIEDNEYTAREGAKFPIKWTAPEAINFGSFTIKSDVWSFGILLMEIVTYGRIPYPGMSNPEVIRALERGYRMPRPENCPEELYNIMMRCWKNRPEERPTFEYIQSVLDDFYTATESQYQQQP
* marks the source's active call; other numbers are inactive results; u = inconclusive; x = no result shown; + = active, no number. Shown are actives, neighbours in structure and some others; about 1.5% of the full set was active somewhere.

SMILES	Runt-CBFb FRET	CaV13 FRET inh	RanGTP-Impb inh	Runt-SMMHC FRET	Hck-Nef inh
COc1ccc(-c2cc3ccc(OCC(N)=O)cc3oc2=O)cc1OC	x	-5.5	3.3	x	x
NC(Cc1ccccc1)C(=O)N1CCCCC1 (centres undefined)	x	-19.1	4.9	x	x
Cc1ccc(NC(=O)c2ccc3nsnc3c2)c(Cl)c1	x	-2.7	-3.1	x	x
CCC(OCC(O)CN1CCN(CCN2C(=O)c3cccc4cccc(c34)C2=O)CC1)c1ccccc1 (centres undefined)	-5.5	-5.2	29.9*	-4.5	0.3
O=C(CCc1ccccc1)NC1(Cc2ccccc2)CCN(CCCc2ccccc2)C1=O (centres undefined)	x	-9.0	x	x	x
Nc1nc2nc(-c3cccs3)cc(C(F)(F)F)n2n1	66.0*	-1.7	62.3*	91.1*	110.0*
Cc1c(C(=O)NCCN(C)C)oc2ccc(S(=O)(=O)N3CCC4(CC3)OCCO4)cc12	x	-2.6	22.5*	x	x
Cc1cc([N+](=O)[O-])c(C)cc1-c1ccc(/C=N/NC(=O)Cn2nnnc2N)o1	19.3	-5.6	-5.4	11.5	53.2*
Nc1c(-c2ccc(Cl)cc2)cnc2c(-c3ccccc3)cnn12	x	-2.0	1.0	x	x
O=C(O)CCCCC1CCSS1 (centres undefined)	38.2	-5.1	-1.6	26.9	101.2*
CCOC(=O)CCCCCC(=O)Nc1ccc2c(c1)CC(=O)N([C@@H](C)CO)C[C@H](C)[C@@H](CN(C)C(=O)Nc1ccc3c(c1)OCO3)O2	x	-4.2	x	x	x
COc1ccc(CC(=O)NC(C)c2ccc3ccccc3c2)cc1 (centres undefined)	x	-17.8	-5.4	x	x
Cc1cccn2c(=O)c3cc(C(=O)NC(C)C)c(=N)n(Cc4ccncc4)c3nc12	17.7	x	+	61.6*	130.4*
Cc1ccn2c(=O)nc(SCC(=O)N3CCC(Cc4ccccc4)CC3)nc2c1	x	-4.6	-7.2	x	x
O=C(Nc1ccc(C(=O)N2CCCc3ccccc32)cc1)c1cccs1	x	-3.4	-0.3	x	x
Cc1cccc(N2O[C@H]3C=C[C@@H]2C3)n1	x	-9.1	x	x	x
COC(=O)C1=CN(c2ccc(F)cc2)C=C(C(=O)OC)C1c1ccc([N+](=O)[O-])cc1	x	-5.3	0.2	x	x
O=c1c2ccccc2sn1-c1ccccc1	32.0	-7.8	3.0	57.0*	96.3*
Cc1cc(SCC(=O)Nc2c(C)n(C)n(-c3ccccc3)c2=O)n2c(nc3ccccc32)c1C#N	x	x	x	x	1.9
C=CCNC(=S)NNc1nc2sc3c(c2c(=O)[nH]1)CC(C)(C)OC3	x	-5.0	-0.3	x	x
Cc1ccc(S[C@@H](CCN2CC[C@H](C)CCC2=O)c2ccccc2)cc1	x	-5.0	-0.2	x	x
CC1CC1c1ccc(/C=C(\C#N)C(=O)Nc2cc(Cl)ccc2Cl)o1 (centres undefined)	-17.9	-11.2	23.8*	-37.1	0.0
N=c1c(S(=O)(=O)c2ccccc2)cc2c(=O)n3ccccc3nc2n1CCN1CCOCC1	x	x	x	x	23.8
CCc1cc(=O)oc2c(CNCc3ccccc3F)c(O)c(Cl)cc12	x	-0.6	35.9*	x	x
Cc1ccc2cc(C#N)c(NCCCNC(=O)C3CCCO3)nc2c1 (centres undefined)	13.5	-3.8	5.8	42.6	20.8
SMILES	Runt-CBFb FRET	CaV13 FRET inh	RanGTP-Impb inh	Runt-SMMHC FRET	Hck-Nef inh
O=C(O)c1cc(-c2ccc(/C=C3\NC(=O)N(c4ccccc4)C3=O)o2)ccc1Cl	46.0	-2.5	3.6	82.5*	-5.6
COCCn1c(=NC(=O)c2ccc3c(c2)OCO3)c(C#N)cc2c(=O)n3cccc(C)c3nc21	105.2*	x	43.0*	118.2*	1.5
O=C1/C(=C/N(C(=O)c2ccco2)c2ccc(Br)cc2)Sc2ccccc21	19.9	x	25.0*	66.6	1.7
CCOC(=O)c1cnn(CCOC(=O)c2cccs2)c1NC(=O)c1cccs1	0.1	-4.9	x	1.3	2.7
CC1(C)OC(=O)C(=Cc2ccc(-c3ccc(S(N)(=O)=O)cc3)o2)C(=O)O1	8.1	-5.6	-2.2	17.7	58.0*
COc1ccc(-c2ncc(CN3CCC(CO)(Cc4cccc(OC)c4)CC3)cn2)cc1	7.6	-0.5	81.9*	26.2	6.5
O=C(O)c1cc(Cl)n[nH]c1=O	x	-8.5	x	x	x
Cc1cccc(N2CCN(C(=O)Cn3sc4nc(C)cc(C)c4c3=O)CC2C)c1 (centres undefined)	-20.5	x	2.0	73.9*	0.9
Cc1ccc(N(C)c2nc(N)nc(N)c2N=O)cc1	x	-50.0	x	x	x
O=C(NCC1CCCO1)c1ccc2[nH]c3c(c2c1)CCCC3 (centres undefined)	x	-7.2	x	x	x
CCOC(=O)c1cc2c(=O)n3ccccc3nc2n(C(C)C)c1=NC(=O)c1ccco1	20.3	+	0.3	86.3*	105.8*
CCc1cc[n+](-c2nc3ccccc3nc2[N-]S(=O)(=O)c2ccc(Br)s2)cc1	-9.3	-6.3	40.6*	69.1*	0.3
C#CCn1c(=NC(=O)c2ccc(S(=O)(=O)N3CCc4ccccc4C3)cc2)sc2cc(S(N)(=O)=O)ccc21	-4.2	x	9.9	-6.1	27.2
COC(=O)c1ccc(C)c(-n2c(=O)n(Cc3ccccc3)c(=O)c3[nH]cnc32)c1	x	-16.3	1.8	x	x
CCOC(=O)[C@H]1[C@H]2COc3cc(OC)ccc3[C@@H]2N2C(=O)CN(Cc3ccc(OC)cc3)C(=O)[C@@]12C	x	1.2	x	x	x
O=c1oc2c(CN3CCN(CCO)CC3)c(O)ccc2cc1-c1ccccn1	10.8	+	155.8*	80.2*	-17.5
O=C1c2ccccc2C(=O)N1CCCCN(C(=O)c1ccco1)c1ccc(Cl)cc1	-4.3	x	4.7	-2.2	0.1
CCN(CC)CCCNC(=O)C1CCC(=O)N(c2ccc(OC)cc2)C1c1ccc(F)cc1 (centres undefined)	-1.9	-5.4	53.7*	-9.7	0.4
Cc1snc(SCC(=O)c2ccc([N+](=O)[O-])cc2)c1C#N	21.1	-4.4	x	60.5*	-55.6
Cn1cc(S(=O)(=O)N2CCCC2)cc1C(=O)N1CCN(c2ccccc2)CC1	x	11.3	-0.3	x	x
C=C(C)COc1ccc2c(C)c(CCC(=O)NC3CC3)c(=O)oc2c1	x	-2.8	-0.8	x	x
Cc1cccc(NC(=S)N/N=C/c2ccc(Cl)c([N+](=O)[O-])c2)c1	-0.2	-4.9	44.1*	-24.7	0.0
COC(=O)c1cc(S(=O)(=O)N2CCN(c3ccccc3)CC2)c[nH]1	x	-4.0	29.1*	x	x
Clc1ccccc1C1=CC(c2ccco2)n2ncnc2N1 (centres undefined)	10.3	+	42.6*	81.2	16.1
O=C1OC(c2cccs2)=N/C1=C/c1ccc(-c2cccc(C(=O)O)c2)o1	14.4	-6.4	x	16.3	115.8*
COc1cc(OC)c(N(C)S(=O)(=O)c2cccc(C(=O)OCC(=O)N(C)C3CCCCC3)c2)cc1Cl	x	-2.4	x	x	x
Cc1cc(NC(=O)CN2C(=O)NC3(CCCCCC3)C2=O)no1	1.9	-1.1	3.6	0.2	2.9
O=C(CN1CCCCC1)Nc1c2c(nc3ccccc13)N(c1ccccc1)CC2	-0.2	-4.9	2.7	5.0	91.1*
COC(=O)c1cc(S(=O)(=O)N2CCN(c3ccc(F)cc3)CC2)c[nH]1	x	-3.1	5.1	x	x
